In the library only some 2.4% were active in any assay of this set; here they are far more common.
SIAE inh = human SIAE inhibition, primary screen; Q9HAT2; SIAE FP-Rh probe binding, fluorescence polarization; inhibition, % at 9.66 µM; actives 0.69% (n = 370,000); AID 1053197;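 active = inhibition above a cutoff: mean of compounds within the control limits plus 3 SD of those, cut at about 17% in these data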;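 also: 0% = plate median of compound wells and 100% = probe without SIAE protein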
GSTO1 counter = blocks human GSTO1 in RBBP9 counter-screen | P78417 | recombinant GSTO1, activity-based probe fluorescence polarization | inhibition, % at 5.96 µM | actives 1.1% (n = 300,000) | AID 1974;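 active = inhibition above the campaign mean inhibition plus 3 SD, cut at about 35% in these data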;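 also: 0% = GSTO1-1 with DMSO and 100% = wells lacking GSTO1-1 enzyme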
PAD4 FP inh = PAD4 (human) enzyme inhibition | Q9UM07 | recombinant PAD4, RCA probe fluorescence polarization | inhibition, % at 6.36 µM | actives 0.41% (n = 330,000) | AID 485272;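 active = percent inhibition above a cutoff equal to the mean of all tested compounds plus 3 SD, cut at about 15% in these data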;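 also: 0% = PAD4 with RCA probe and DMSO and 100% = probe without PAD4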
TDP2 absorb = blocks human TDP2 phosphodiesterase activity; AID 720702; inhibition, % at 12.8 µM; recombinant TDP2, T5PNP hydrolysis, p-nitrophenol absorbance 415 nm; O95551; actives 0.34% (n = 370,000);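 active = inhibition above the mean of all tested compounds plus 3 SD, set per campaign, cut at about 25% in these data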;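 also: 0% = DMSO with enzyme and 100% = buffer with substrate but no TDP2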
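System: recombinant human TDP2 / Amount: 120 nM TDP2 per well / Also added: 5 mM T5PNP chromogenic substrate / Doses: 12.8 µM single point, 1% DMSO / Incubation: 2 h at 37 °C / Detection: p-Nitrophenol epi absorbance / Evaluation: % inhibition relative to enzyme-containing and enzyme-free wells / Repeats: singlicate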
TCR-CD3 inh = inhibitors of human TCR-CD3 interaction. TAMRA-labeled TCR probe fluorescence, biochemical. inhibition, % at 9.4 µM. actives 0.37% (n = 360,000). AID 651800; in the data active = inhibition above about 19%;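 also: recombinant mutant TCR 2C K166C tagged with TAMRA read by polarization; 0% = receptor in buffer alone and 100% = receptor with positive control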
Apaf1 inhib = blocks human Apaf-1 apoptosome activity. O14727. reconstituted apoptosome caspase-3 activity, DEVD-Rh110 fluorescence. inhibition, % at 20 µM. actives 0.71% (n = 330,000); active = inhibition of at least 40% at 20 µM;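 also: plate controls were DMSO wells for no effect and DEVD-CHO caspase inhibitor wells for full effect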
Target sequence (O14727 whole entry, looked up): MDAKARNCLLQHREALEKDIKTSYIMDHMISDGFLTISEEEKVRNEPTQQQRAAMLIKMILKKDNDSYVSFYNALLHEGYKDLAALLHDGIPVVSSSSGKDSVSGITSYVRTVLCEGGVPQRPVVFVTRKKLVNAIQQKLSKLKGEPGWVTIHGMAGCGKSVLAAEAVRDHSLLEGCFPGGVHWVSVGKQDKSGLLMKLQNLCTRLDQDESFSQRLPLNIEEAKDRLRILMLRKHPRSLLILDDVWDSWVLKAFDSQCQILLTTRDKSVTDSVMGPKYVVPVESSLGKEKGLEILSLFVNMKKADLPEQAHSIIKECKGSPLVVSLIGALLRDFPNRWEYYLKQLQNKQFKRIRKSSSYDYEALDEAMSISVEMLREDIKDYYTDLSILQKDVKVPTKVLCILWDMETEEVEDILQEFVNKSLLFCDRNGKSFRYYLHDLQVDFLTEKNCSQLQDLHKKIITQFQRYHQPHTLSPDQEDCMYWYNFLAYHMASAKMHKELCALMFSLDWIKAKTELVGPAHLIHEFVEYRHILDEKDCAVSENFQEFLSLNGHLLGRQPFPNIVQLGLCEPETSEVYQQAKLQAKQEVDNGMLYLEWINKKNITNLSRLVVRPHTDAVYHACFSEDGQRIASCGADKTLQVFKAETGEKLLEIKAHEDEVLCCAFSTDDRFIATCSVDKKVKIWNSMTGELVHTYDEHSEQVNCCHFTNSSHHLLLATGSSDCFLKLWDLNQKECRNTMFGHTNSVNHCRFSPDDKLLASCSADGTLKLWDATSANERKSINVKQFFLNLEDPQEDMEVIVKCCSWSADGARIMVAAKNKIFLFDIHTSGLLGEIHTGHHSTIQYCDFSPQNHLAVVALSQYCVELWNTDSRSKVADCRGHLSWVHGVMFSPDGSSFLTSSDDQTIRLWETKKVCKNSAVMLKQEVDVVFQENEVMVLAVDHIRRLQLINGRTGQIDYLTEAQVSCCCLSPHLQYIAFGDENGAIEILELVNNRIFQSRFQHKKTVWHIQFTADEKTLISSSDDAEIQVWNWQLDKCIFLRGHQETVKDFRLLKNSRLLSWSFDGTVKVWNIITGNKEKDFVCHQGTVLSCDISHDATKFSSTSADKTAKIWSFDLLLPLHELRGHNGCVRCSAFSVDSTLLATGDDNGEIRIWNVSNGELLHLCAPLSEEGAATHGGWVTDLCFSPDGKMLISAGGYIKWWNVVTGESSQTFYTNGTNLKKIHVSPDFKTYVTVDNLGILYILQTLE
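Material: reconstituted apoptosome with Apaf-1, cytochrome c, caspase-9, procaspase-3, dATP / Buffer or medium: pH 7.5 Hepes buffer with CHAPS, BSA, DTT / Also added: cytochrome c with DEVD-Rh110 / Schedule: compound with Apaf-1, dATP, procaspase-3 30 min, then 50 min reaction, room temperature / Technique: rhodamine 110 fluorescence at Ex 480/Em 540 nm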
GSTO1 inh conf = confirmation of human GSTO1 inhibitors. shares compounds with GSTO1 counter. recombinant GSTO1, probe fluorescence polarization. inhibition, % at 5.96 µM. actives 54% (n = 2,400). AID 2176;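 active = inhibition above the primary screen's cutoff, its mean inhibition plus 3 SD, cut at about 35% in these data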;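 also: loss of polarization as inhibitors block binding of rhodamine sulfonate ester activity probe; 0% = GSTO1 with DMSO and 100% = wells lacking GSTO1 enzyme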
GSTO1 recomb ABPP = GSTO1 (human) inhibition by gel ABPP; inhibition, % at 1 µM; actives 30% (n = 130); recombinant GSTO1, gel ABPP SE-Rh probe fluorescence; shares compounds with GSTO1 counter;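 active = inhibition of the enzyme GSTO1 above about 75%, limit read from the data; inactive = inhibition below that limit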
PAD4 confirm = PAD4 (human) inhibition, confirmed; shares compounds with PAD4 FP inh; recombinant PAD4, RCA probe fluorescence polarization; inhibition, % at 6.36 µM; actives 28% (n = 1,200);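 active = mean inhibition across replicates above the hit cutoff set by the earlier primary screen, cut at about 15% in these data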;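 also: inhibitors block active-site labeling by the probe so polarization falls; 0% = PAD4 with probe and DMSO and 100% = probe without PAD4 enzyme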
Apaf-1 inh conf2 = Apaf-1 inhibition, single-dose confirmed; actives 25% (n = 1,800); reconstituted apoptosome, caspase-3 DEVD-Rh110 fluorescence; inhibition, % at 20 µM; shares compounds with Apaf1 inhib;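 active = mean inhibition of at least 40% at 20 µM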;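 also: plate controls were DMSO wells for no effect and DEVD-CHO caspase inhibitor control wells for full effect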
Rh110 quench = Rh110 signal interference in Apaf-1 inhibitor counter-screen. shares compounds with Apaf1 inhib. AID 504615. Rh110 fluorescence interference, quenched caspase reaction. 1,800 tested, under 10 active. activation (fluorescence interference), % at 20 µM;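 active = signal rise of 40% or more at 20 µM, treated as a fluorescence artifact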
Apaf1 inh interf = shows fluorescence interference in the Apaf-1 inhibitor assay format | shares compounds with Apaf1 inhib | fluorescence interference counterscreen, Apaf-1 assay format | IC50, µM | 460 tested, under 10 active | AID 588538; call rule not given here
Numbers without * were called inactive; / = not tested or not shown; + = active, no number.

SMILES	SIAE inh	GSTO1 counter	PAD4 FP inh	TDP2 absorb	TCR-CD3 inh	Apaf1 inhib	GSTO1 inh conf	PAD4 confirm	others
O=C(N/N=C/c1ccc(Cl)cc1Cl)c1ccc(-n2cnnn2)cc1	2	/	0	-13	0	-17	/	/
COc1ccc(-c2csc3nc(C)nc(N4CCN(C(C)=O)CC4)c23)cc1OC	1	3	1	-1	1	-3	/	/
CC(C)C(=O)N(c1cc2sc(=O)oc2c2ccccc12)S(=O)(=O)c1cccs1	11	85*	11	-5	-5	26	43*	/
CCOC(=O)C(Cc1ccccc1)NC(=O)CNC(C)=O (stereo not drawn)	-1	2	5	4	4	-3	/	/
O=S(=O)(Nc1cc(Sc2cccc3cccnc23)c(O)c2ccccc12)c1ccc(F)cc1	10	57*	29*	24	-3	/	25	3
CC(=O)n1cc(N(C(=O)CCl)c2ccc(Cl)cc2)c2ccccc21	/	82*	20*	/	/	13	84*	51*	GSTO1 recomb ABPP=82*
O=C(OCn1ncc(Cl)c(Cl)c1=O)c1ccccc1Cl	4	48*	28*	18	0	/	33	29*
O=C1c2ccccc2C(=O)c2[nH]c(=O)[nH]c21	2	64*	17*	38*	1	80*	62*	2	Apaf-1 inh conf2=75*;Rh110 quench=-2;Apaf1 inh interf=>100
CCCCCCCNC(=O)C1(CC2CC(c3ccc(Cl)cc3)=NO2)CCN(C(=O)c2cc(OCC)c(OCC)c(OCC)c2)CC1 (stereo not drawn)	-17	3	0	7	-1	17	/	/
C[C@@H]1O[C@@H](Oc2c(-c3cc(O)c(O)c(O)c3)oc3cc(O)cc(O)c3c2=O)[C@H](O)[C@H](O)[C@H]1O	-12	54*	0	-8	3	-3	16	/
CCCn1c(SCC(=O)NNC(=O)c2ccccc2)nnc1-c1cccnc1	0	2	-1	16	0	-14	/	/
O=[N+]([O-])c1ccccc1N/N=C\c1ccccc1Cl	3	-2	2	9	-8	4	/	/
Cc1nn(CCCC(=O)NCc2ccccc2)c(C)c1[N+](=O)[O-]	2	2	5	7	6	-5	/	/
COc1ccc(-c2nc(N)ncc2-c2ccc(OC)c(OC)c2)c(O)c1	-1	/	/	-4	3	2	/	/
CCCCc1nnc(NC(=O)C=C(C)C)s1	-7	4	-2	-2	4	1	/	/
CN(C)c1ncnc2c1NC1=C(S2)C(=NCCCC(=O)O)CC(C)(C)C1	2	16	-3	5	5	6	/	/
CC(=O)C1=C(c2ccccc2)NC(=S)NC1c1ccc(O)c(O)c1 (stereo not drawn)	6	45*	0	0	5	-2	7	/
N/C(=N\OC(=O)c1cc([N+](=O)[O-])ccc1Cl)c1cccnc1	-1	7	1	-7	-1	-24	/	/
CCn1c2ccccc2c2cc(NC(=O)c3ccc([N+](=O)[O-])cc3)ccc21	0	9	1	6	-4	-5	/	/
C/C(=N\NC(=O)CCc1c(C)n[nH]c1C)c1ccc([N+](=O)[O-])cc1	-3	0	-2	10	4	-13	/	/
Cc1ccc(-c2ccc(/C=N/N=C3/NC(=O)C(CC(=O)O)S3)o2)c([N+](=O)[O-])c1 (stereo not drawn)	-8	67*	13	-5	3	74*	12	/	Apaf-1 inh conf2=28;Rh110 quench=9
O=C(c1ccccc1)c1ccc(N2CCOCC2)cc1	9	/	/	-2	-3	/	/	/
COc1cc(OC)c(NC2=CC(=O)C(=O)c3ccccc32)cc1Cl	11	79*	11	4	-6	92*	77*	/	Apaf-1 inh conf2=92*;Rh110 quench=9;Apaf1 inh interf=>100
COc1ccc(CCn2c(N)c(C#N)c3nc4ccccc4nc32)cc1OC	8	57*	24*	-2	1	60*	-5	-11	Apaf-1 inh conf2=-2;Rh110 quench=1
O=C(N/N=C\c1ccc(-c2ccccc2[N+](=O)[O-])o1)C1COc2ccccc2O1 (stereo not drawn)	3	66*	29*	15	13	79*	47*	-7	Apaf-1 inh conf2=8;Rh110 quench=-3
SMILES	SIAE inh	GSTO1 counter	PAD4 FP inh	TDP2 absorb	TCR-CD3 inh	Apaf1 inhib	GSTO1 inh conf	PAD4 confirm	others
CC(=O)Oc1ccc2c(c1)Oc1cc(OC(C)=O)ccc1C21OC(=O)c2ccccc21	/	72*	99*	/	/	-259	84*	128*
CCN(CC)CCNc1cc(C)nc2c1C(=O)C(=O)C=C2N1CCCCC1	4	77*	3	-5	1	40	45*	/
CCCCNc1c2c3c(cccc3n(C)c1=O)C(=O)c1ccccc1-2	/	44*	90*	/	/	9	34	81*
Cc1ccc(S(=O)(=O)c2c(N)n(CCC(C)C)c3nc4ccccc4nc23)cc1	-45	-1	-4	1	-1	19	/	/
CCOc1cc(CNc2ccc(N3CCCC3)cc2)cc(Cl)c1OC	11	70*	-3	8	-1	55*	70*	/	Apaf-1 inh conf2=51*;Rh110 quench=9;Apaf1 inh interf=>100
COc1cc(NCc2ccccc2)c2ncn(C(C)C)c2c1	2	/	-3	-2	-10	13	/	/
Cc1cc(C)c(S(=O)(=O)Nc2cc(SCC(=O)O)c(O)c3ccccc23)cc1C	/	90*	49*	/	/	/	5	/
Cc1ccc[n+](C2=C([O-])c3ccccc3C(=O)C2=O)c1	-19	/	/	18	-5	/	/	/
O/C=c1\ccc2cccc3nc(C(F)(F)F)nc1c23	17	64*	-15	-4	2	79*	76*	/	Apaf-1 inh conf2=86*;Rh110 quench=-40;Apaf1 inh interf=20*
C(=Nc1cccc2c(N=Cc3ccco3)cccc12)c1ccco1	/	40*	62*	/	/	92*	3	9	Apaf-1 inh conf2=28;Rh110 quench=0
CCOc1ccc2nc3cc(NCc4ccc(OC)cc4)ccc3c(N)c2c1	/	50*	-7	/	/	96*	32	/	Apaf-1 inh conf2=82*;Rh110 quench=-4;Apaf1 inh interf=>100
CCCCC[n+]1ccn(C2=C([O-])c3ccccc3C(=O)/C2=N\S(=O)(=O)c2ccc(Cl)cc2)c1	3	66*	-4	-1	-7	70*	28	/	Apaf-1 inh conf2=54*;Rh110 quench=9;Apaf1 inh interf=>100
CCN(CC)CCN(Cc1cc2cc3c(cc2[nH]c1=O)OCO3)C(=S)NCc1ccco1	0	12	2	8	2	10	/	/
CC/C(Cc1ccccc1)=N\NC(=O)c1cc([N+](=O)[O-])cc([N+](=O)[O-])c1	-3	7	-3	3	-4	-12	/	/
